Reference: ChEMBL document CHEMBL1128718, “2-Substituted penems with amino acid-related side chains: synthesis and antibacterial activity of a new series of beta-lactam antibiotics” (1995)
≈ marks a conversion by molar mass, not a printed value.

How the values were obtained:
Format in all cases: functional
Clostridium perfringens = test: In Vitro Anti Bacterial Activity (MIC90) against 90% of tested clinical Isolates of Clostridium perfringens(27)
Procedure, shortened: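 MIC90 over clinical isolates of this anaerobic species, taken from the MIC distribution. Anaerobes were tested on Wilkins-Chalgren agar with an inoculum of 10⁵ cells/mL and incubated 24–48 h at 37 °C.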

Staphylococcus aureus [1] = test: In vitro antibacterial activity against Sa(I) Staphylococcus aureus ATCC 29213
Procedure, shortened: (§1)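 MIC was determined in Mueller Hinton 2 medium with an inoculum of 10⁴ cells/mL and incubation for 24 h at 37 °C. Strains: Sa(I) is S. aureus ATCC 29213; Sa MR(I) is a heterogeneous methicillin-resistant S. aureus; Sa MR(II) is a homogeneous methicillin-resistant S. aureus.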

Providencia stuartii = test: In Vitro Anti Bacterial Activity (MIC90) against 90% of tested clinical Isolates of Providencia stuartii(10)
Procedure, shortened: (§2)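 Over 500 clinical isolates tested in total; the line gives the isolate count. MIC90 for aerobes by dilution in Mueller Hinton 2 medium, inoculum 10⁴ cells/mL, incubated 24 h at 37 °C.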

Escherichia coli [2] = test: In Vitro antibacterial activity against (Ec SHV) Escherichia coli […] strain
Procedure, shortened: (§3)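 Panel of standard ATCC strains plus modified strains: methicillin-resistant, hyperpermeable, β-lactamase-producing (TEM1, TEM2, SHV) and β-lactamase-lacking. MIC determined in Mueller Hinton 2 medium, inoculum 10⁴ cells/mL, incubated 24 h at 37 °C.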

Haemophilus influenzae = test: In Vitro Anti Bacterial Activity (MIC90) against 90% of tested clinical Isolates of Haemophilus Influenzae(21)
Procedure, shortened: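 Clinical isolates. MIC90 in Haemophilus Test Medium Base plus Haemophilus Test Medium Supplement, inoculum 10⁴ cells/mL, incubated 24–48 h at 37 °C.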

Escherichia coli [3] = test: In Vitro antibacterial activity against (Ec TEM1) Escherichia coli […] strain; procedure, shortened: as §3
Staphylococcus aureus [4] = test: In Vitro Anti Bacterial Activity (MIC90) against 90% of tested clinical Isolates of Staphylococcus aureus MS (6); procedure, shortened: as §2
[5] = test system: Stenotrophomonas maltophilia; test: In Vitro Anti Bacterial Activity (MIC90) against 90% of tested clinical Isolates of Xanthomonas maltophilia(9); procedure, shortened: as §2
[6] = test system: Acinetobacter calcoaceticus subsp. anitratus; test: In Vitro Anti Bacterial Activity (MIC90) against 90% of tested clinical Isolates of Acinetobacter anitratus(20); procedure, shortened: as §2
Escherichia coli [7] = test: In Vitro antibacterial activity against (Ec DC2) hyperpermeable Escherichia coli strain; procedure, shortened: as §3
Staphylococcus aureus [8] = test: In vitro antibacterial activity against Sa(II) Staphylococcus aureus ATCC 25923; procedure, shortened: as §3
Enterococcus faecium = test: In Vitro Anti Bacterial Activity (MIC90) against 90% of tested clinical Isolates of Enterococcus faecium(47); procedure, shortened: as §2
Pseudomonas aeruginosa [9] = test: In Vitro antibacterial activity against (Pa) hyperpermeable Pseudomonas aeruginosa […] strain; procedure, shortened: as §3
Staphylococcus aureus [10] = test: In vitro antibacterial activity against Sa MR(I) heterogeneous methicillin resistant Staphylococcus aureus; procedure, shortened: as §1
Escherichia coli [11] = test: In Vitro antibacterial activity against (Ec L) Escherichia coli […] strain; procedure, shortened: as §3
Escherichia coli [12] = test: In Vitro antibacterial activity against (Ec TEM2) Escherichia coli […] strain; procedure, shortened: as §3
Providencia rettgeri = test: In Vitro Anti Bacterial Activity (MIC90) against 90% of tested clinical Isolates of Providencia rettgeri(10); procedure, shortened: as §2
Klebsiella aerogenes = test: In Vitro Anti Bacterial Activity (MIC90) against 90% of tested clinical Isolates of Enterobacter aerogenes(19); procedure, shortened: as §2
Pseudomonas aeruginosa [13] = test: In Vitro antibacterial activity against (Pa G242) hyperpermeable Pseudomonas aeruginosa strain; procedure, shortened: as §3
Streptococcus agalactiae = test: In Vitro Anti Bacterial Activity (MIC90) against 90% of tested clinical Isolates of Streptococcus agalactiaeB(21)
Streptococcus pyogenes = test: In Vitro Anti Bacterial Activity (MIC90) against 90% of tested clinical Isolates of Streptococcus pyogenes(31)
Proteus vulgaris = test: In Vitro Anti Bacterial Activity (MIC90) against 90% of tested clinical Isolates of Proteus vulgaris(10); procedure, shortened: as §2
Escherichia coli [14] = test: In Vitro Anti Bacterial Activity (MIC90) against 90% of tested clinical Isolates of Escherichia coli; procedure, shortened: as §2
Moraxella catarrhalis = test: In Vitro Anti Bacterial Activity (MIC90) against 90% of tested clinical Isolates of Branhamella catarrhalis(27)
Bacteroides fragilis = test: In Vitro Anti Bacterial Activity (MIC90) against 90% of tested clinical Isolates of Bacteroides fragilis(15)
Procedure, shortened: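 Anaerobic clinical isolates. MIC90 by dilution in Wilkins-Chalgren agar, inoculum 10⁵ cells/mL, incubated 24–48 h at 37 °C.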

Klebsiella pneumoniae = test: In Vitro Anti Bacterial Activity (MIC90) against 90% of tested clinical Isolates of Klebsiella pneumoniae(20); procedure, shortened: as §2
[15] = test system: Staphylococcus epidermidis; test: In Vitro Anti Bacterial Activity (MIC90) against 90% of tested clinical Isolates of Staphylococcus epidermidis (13); procedure, shortened: as §2
Staphylococcus aureus [16] = test: In Vitro Anti Bacterial Activity (MIC90) against 90% of tested clinical Isolates of Staphylococcus aureus MV (20)
Yersinia sp. = test: In Vitro Anti Bacterial Activity (MIC90) against 90% of tested clinical Isolates of Yersinia species(20); settings: Yersinia sp. (in: enterobacteria)
Escherichia coli [17] = test: In Vitro antibacterial activity against (Ec) Escherichia coli ATCC 25922; procedure, shortened: as §3
Aeromonas = test: In Vitro Anti Bacterial Activity (MIC90) against 90% of tested clinical Isolates of Aeromonas species(21); procedure, shortened: as §2
Citrobacter freundii = test: In Vitro Anti Bacterial Activity (MIC90) against 90% of tested clinical Isolates of Citrobacter freundii(20); procedure, shortened: as §2
Morganella morganii = test: In Vitro Anti Bacterial Activity (MIC90) against 90% of tested clinical Isolates of Morganella morganii(10); procedure, shortened: as §2
Listeria monocytogenes [18] = test: In Vitro Anti Bacterial Activity (MIC90) against 90% of tested clinical Isolates of Listeria monocytogenes (20); procedure, shortened: as §2
Enterococcus faecalis [19] = test: In Vitro Anti Bacterial Activity (MIC90) against 90% of tested clinical Isolates of Enterococcus faecalis(47); procedure, shortened: as §2
Proteus mirabilis = test: In Vitro Anti Bacterial Activity (MIC90) against 90% of tested clinical Isolates of Proteus mirabilis(16); procedure, shortened: as §2
Pseudomonas aeruginosa [20] = test: In Vitro Anti Bacterial Activity (MIC90) against 90% of tested clinical Isolates of Pseudomonas aeruginosa(11); procedure, shortened: as §2
Streptococcus pneumoniae = test: In Vitro Anti Bacterial Activity (MIC90) against 90% of tested clinical Isolates of Streptococcus pneumoniae (23)
Enterococcus faecalis [21] = test: In Vitro antibacterial activity against (Ef) Enterococcus faecalis ATCC 29212; procedure, shortened: as §3
Staphylococcus aureus [22] = test: In vitro antibacterial activity against Sa MR(II) homogeneous methicillin resistant Staphylococcus aureus; procedure, shortened: as §1
Pseudomonas aeruginosa [23] = test: In Vitro antibacterial activity against (Pa) Pseudomonas aeruginosa ATCC 27853; procedure, shortened: as §3
Listeria monocytogenes [24] = test: In Vitro Anti Bacterial Activity (MIC 90) against 90% of tested clinical Isolates of Listeria monocytogenes (20); procedure, shortened: as §2

C[C@@H](O)[C@H]1C(=O)N2C(C(=O)O)=C(CN(C)CC(N)=O)S[C@H]12
MIC90 (Clostridium perfringens): 0.5 µg/mL (≈ 1.59 µM)
MIC (Staphylococcus aureus [1]): 0.06 µg/mL (≈ 0.19 µM)
MIC90 (Providencia stuartii): 2 µg/mL (≈ 6.34 µM)
MIC (Escherichia coli [2]): 0.5 µg/mL (≈ 1.59 µM)
MIC90 (Haemophilus influenzae): 2 µg/mL (≈ 6.34 µM)
MIC (Escherichia coli [3]): 0.25 µg/mL (≈ 0.793 µM)
MIC90 (Staphylococcus aureus [4]): 0.0075 µg/mL (≈ 0.0238 µM)
MIC90 [5]: > 64 µg/mL
MIC90 [6]: 16 µg/mL (≈ 50.7 µM)
MIC (Escherichia coli [7]): 0.25 µg/mL (≈ 0.793 µM)
MIC (Staphylococcus aureus [8]): 0.015 µg/mL (≈ 0.0476 µM)
MIC90 (Enterococcus faecium): > 64 µg/mL
MIC (Pseudomonas aeruginosa [9]): 0.5 µg/mL (≈ 1.59 µM)
MIC (Staphylococcus aureus [10]): 0.06 µg/mL (≈ 0.19 µM)
MIC (Escherichia coli [11]): 0.25 µg/mL (≈ 0.793 µM)
MIC (Escherichia coli [12]): 0.5 µg/mL (≈ 1.59 µM)
MIC90 (Providencia rettgeri): 2 µg/mL (≈ 6.34 µM)
MIC90 (Klebsiella aerogenes): 8 µg/mL (≈ 25.4 µM)
MIC (Pseudomonas aeruginosa [13]): 4 µg/mL (≈ 12.7 µM)
MIC90 (Streptococcus agalactiae): 0.06 µg/mL (≈ 0.19 µM)
MIC90 (Streptococcus pyogenes): 0.06 µg/mL (≈ 0.19 µM)
MIC90 (Proteus vulgaris): 2 µg/mL (≈ 6.34 µM)
MIC90 (Escherichia coli [14]): 0.25 µg/mL (≈ 0.793 µM)
MIC90 (Moraxella catarrhalis): 0.25 µg/mL (≈ 0.793 µM)
MIC90 (Bacteroides fragilis): 2 µg/mL (≈ 6.34 µM)
MIC90 (Klebsiella pneumoniae): 0.5 µg/mL (≈ 1.59 µM)
MIC90 [15]: 0.015 µg/mL (≈ 0.0476 µM)
MIC90 (Staphylococcus aureus [16]): 4 µg/mL (≈ 12.7 µM)
MIC90 (Yersinia sp.): 0.5 µg/mL (≈ 1.59 µM)
MIC (Escherichia coli [17]): 0.25 µg/mL (≈ 0.793 µM)
MIC90 (Aeromonas): 1 µg/mL (≈ 3.17 µM)
MIC90 (Citrobacter freundii): 1 µg/mL (≈ 3.17 µM)
MIC90 (Morganella morganii): 2 µg/mL (≈ 6.34 µM)
MIC90 (Listeria monocytogenes [18]): 0.5 µg/mL (≈ 1.59 µM)
MIC90 (Enterococcus faecalis [19]): 8 µg/mL (≈ 25.4 µM)
MIC90 (Proteus mirabilis): 1 µg/mL (≈ 3.17 µM)
MIC90 (Pseudomonas aeruginosa [20]): > 64 µg/mL
MIC90 (Streptococcus pneumoniae): 0.06 µg/mL (≈ 0.19 µM)
MIC (Enterococcus faecalis [21]): 4 µg/mL (≈ 12.7 µM)
MIC (Staphylococcus aureus [22]): 1 µg/mL (≈ 3.17 µM)
MIC (Pseudomonas aeruginosa [23]): > 64 µg/mL

C[C@@H](O)[C@H]1C(=O)N2C(C(=O)O)=C(CN(C)[C@@H](C)C(N)=O)S[C@H]12
MIC90 (Clostridium perfringens): 0.5 µg/mL (≈ 1.52 µM)
MIC (Staphylococcus aureus [1]): 0.015 µg/mL (≈ 0.0455 µM)
MIC (Escherichia coli [2]): 0.5 µg/mL (≈ 1.52 µM)
MIC90 (Haemophilus influenzae): 4 µg/mL (≈ 12.1 µM)
MIC (Escherichia coli [3]): 0.25 µg/mL (≈ 0.759 µM)
MIC90 (Staphylococcus aureus [4]): 0.12 µg/mL (≈ 0.364 µM)
MIC90 [5]: > 64 µg/mL
MIC90 [6]: 32 µg/mL (≈ 97.2 µM)
MIC (Escherichia coli [7]): 1 µg/mL (≈ 3.04 µM)
MIC (Staphylococcus aureus [8]): 0.06 µg/mL (≈ 0.182 µM)
MIC90 (Enterococcus faecium): > 64 µg/mL
MIC (Pseudomonas aeruginosa [9]): 1 µg/mL (≈ 3.04 µM)
MIC (Staphylococcus aureus [10]): 0.12 µg/mL (≈ 0.364 µM)
MIC (Escherichia coli [11]): 0.25 µg/mL (≈ 0.759 µM)
MIC (Escherichia coli [12]): 1 µg/mL (≈ 3.04 µM)
MIC90 (Klebsiella aerogenes): 32 µg/mL (≈ 97.2 µM)
MIC (Pseudomonas aeruginosa [13]): 0.25 µg/mL (≈ 0.759 µM)
MIC90 (Streptococcus agalactiae): 0.06 µg/mL (≈ 0.182 µM)
MIC90 (Streptococcus pyogenes): 0.06 µg/mL (≈ 0.182 µM)
MIC90 (Escherichia coli [14]): 0.25 µg/mL (≈ 0.759 µM)
MIC90 (Moraxella catarrhalis): 0.5 µg/mL (≈ 1.52 µM)
MIC90 (Bacteroides fragilis): 8 µg/mL (≈ 24.3 µM)
MIC90 (Klebsiella pneumoniae): 1 µg/mL (≈ 3.04 µM)
MIC90 [15]: 0.25 µg/mL (≈ 0.759 µM)
MIC90 (Staphylococcus aureus [16]): 8 µg/mL (≈ 24.3 µM)
MIC90 (Yersinia sp.): 0.5 µg/mL (≈ 1.52 µM)
MIC (Escherichia coli [17]): 0.25 µg/mL (≈ 0.759 µM)
MIC90 (Aeromonas): 2 µg/mL (≈ 6.07 µM)
MIC90 (Citrobacter freundii): 1 µg/mL (≈ 3.04 µM)
MIC90 (Enterococcus faecalis [19]): 8 µg/mL (≈ 24.3 µM)
MIC90 (Pseudomonas aeruginosa [20]): > 64 µg/mL
MIC90 (Streptococcus pneumoniae): 0.06 µg/mL (≈ 0.182 µM)
MIC (Enterococcus faecalis [21]): 4 µg/mL (≈ 12.1 µM)
MIC90 (Listeria monocytogenes [24]): 0.5 µg/mL (≈ 1.52 µM)
MIC (Staphylococcus aureus [22]): 2 µg/mL (≈ 6.07 µM)
MIC (Pseudomonas aeruginosa [23]): > 64 µg/mL
